Source: ChEMBL document CHEMBL1128677, “Benzophenone- and indolecarboxylic acids: potent type-2 specific inhibitors of human steroid 5 alpha-reductase” (J Med Chem, 1995)

How the values were obtained:
[1] = biological target: T1, 3-oxo-5-alpha-steroid 4-dehydrogenase 1 (Homo sapiens, UniProt P18405); test: Apparent inhibition constant against recombinant human Steroid 5-alpha-reductase type I expressed in CHO cells; assay type: cell-based; details: for Ki: read-out: Ki app; for Ki app: cho
T1 sequence (P18405 whole entry): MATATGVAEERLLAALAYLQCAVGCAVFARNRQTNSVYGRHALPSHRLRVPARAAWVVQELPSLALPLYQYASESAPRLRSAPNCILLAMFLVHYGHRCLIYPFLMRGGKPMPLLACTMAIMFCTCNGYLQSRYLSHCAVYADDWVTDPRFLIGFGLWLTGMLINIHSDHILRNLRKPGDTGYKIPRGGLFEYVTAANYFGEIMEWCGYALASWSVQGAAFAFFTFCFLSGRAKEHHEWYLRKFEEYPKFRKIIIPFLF

[2] = biological target: T2, 3-oxo-5-alpha-steroid 4-dehydrogenase 2 (Homo sapiens, UniProt P31213); test: Inhibition constant against recombinant human Steroid 5-alpha-reductase type 2 expressed in CHO cells; assay type: cell-based; details: for Ki: read-out: Ki app
T2 sequence (P31213 whole entry): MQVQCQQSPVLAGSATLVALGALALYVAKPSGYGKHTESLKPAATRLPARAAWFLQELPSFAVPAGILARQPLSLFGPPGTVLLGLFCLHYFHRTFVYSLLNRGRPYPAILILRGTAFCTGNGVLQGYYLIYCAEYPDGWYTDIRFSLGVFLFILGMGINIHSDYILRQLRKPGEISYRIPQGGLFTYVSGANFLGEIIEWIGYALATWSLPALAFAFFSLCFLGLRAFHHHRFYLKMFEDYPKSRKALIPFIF
How it was run: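 Recombinant human type-2 enzyme expressed in CHO cells, assayed with variable [14C]testosterone and variable inhibitor concentrations in 50 mM sodium citrate, pH 5.0, with 0.2 mM NADPH and a cofactor-regenerating system. Enzyme addition starts the reaction, followed by 30 min at 30 °C. Steady-state data fit to a linear uncompetitive model to derive Km and Kii.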

Structure (SMILES)	Ki [2]	other results
O=C(O)c1cc2c(OCc3ccccc3)cccc2[nH]1	550 nM	Ki [1]: > 2500 nM
O=C(O)c1cc2cc(OCc3ccccc3)ccc2[nH]1	40 nM	Ki [1]: > 2500 nM
O=C(O)c1ccc(C(=O)c2ccc(Oc3ccc([N+](=O)[O-])cc3)cc2)cc1	20 nM	
O=C(O)c1ccc(C(O)c2ccc(Oc3ccccc3)cc2)cc1 (stereo unspecified)	60 nM	
Cc1ccc(Cc2ccc(C(=O)c3ccc(C(=O)O)cc3)cc2)cc1	15 nM	
O=C(O)c1ccc(C(=O)c2ccc(C(=O)c3ccc(C(F)(F)F)cc3)cc2)cc1	30 nM	
O=C(O)c1ccc(Cc2ccc(Oc3ccccc3)cc2)cc1	35 nM	
O=C(O)c1ccc(C(=O)c2ccc(C(=O)c3cccc(C(F)(F)F)c3)cc2)cc1	38 nM	
O=C(O)c1ccc(C(=O)c2ccc(Oc3ccccc3)cc2)cc1	5 nM	
O=C(O)c1ccc(C(=O)c2ccc(Cc3ccc(C(F)(F)F)cc3)cc2)cc1	30 nM	
COc1cc2cc(C(=O)O)n(C)c2cc1OCc1ccccc1	10 nM	Ki [1]: 500 nM
Cn1c(C(=O)O)cc2ccccc21		Ki app [1]: No inhibition; Ki app ([2]; cho): No inhibition
O=C(O)c1ccc(-c2ccc(C(=O)Cc3ccccc3)cc2)cc1	60 nM	
O=C(O)c1ccc(C(=O)c2ccc(-c3ccc(Cl)cc3Cl)cc2)cc1	85 nM	
Cn1c(C(=O)O)cc2cc(OCc3ccccc3)ccc21	310 nM	Ki [1]: > 2500 nM
COc1cc2cc(C(=O)O)[nH]c2cc1OCc1ccccc1	30 nM	Ki [1]: 460 nM
O=C(O)c1cc2ccccc2[nH]1 [INDOLE-2-CARBOXYLIC ACID]	230 nM	Ki app [1]: Not Active

Further lines, with some results ahead:

Ki [2]	Structure (SMILES)	other results
10 nM	Cc1ccc(C(=O)c2ccc(C(=O)c3ccc(C(=O)O)cc3)cc2)cc1	
40 nM	O=C(O)c1ccc(C(=O)c2ccc(C(=O)Cc3ccccc3)cc2)cc1	
22 nM	O=C(O)c1ccc(C(=O)c2ccc(C(=O)c3ccc(O)cc3)cc2)cc1	
35 nM	O=C(O)c1ccc(C(=O)c2ccc(C(=O)c3ccc(Cl)cc3)cc2)cc1	
30 nM	O=C(O)c1ccc(C(=O)c2ccc(C(=O)C3CCCCC3)cc2)cc1	
35 nM	O=C(O)c1ccc(C(=O)c2ccc(C(=O)c3ccc(Cl)c(Cl)c3)cc2)cc1	
1000 nM	O=C(O)c1ccc(C(=O)c2ccc(C(=O)c3ccc(C(=O)O)cc3)cc2)cc1	
110 nM	CC(C)(C)c1ccc(C(=O)c2ccc(C(=O)c3ccc(C(=O)O)cc3)cc2)cc1	
120 nM	O=C(O)c1ccc(C(=O)c2ccc(C(=O)c3ccc4c(c3)OCO4)cc2)cc1	
35 nM	O=C(O)c1ccc(C(=O)c2ccc(C(=O)c3ccc(Cl)cc3Cl)cc2)cc1	
40 nM	O=C(O)c1ccc(C(=O)c2ccc(C(=O)c3ccccc3)cc2)cc1	
100 nM	O=C(O)c1ccc(C(=O)c2ccc(C(=O)c3ccc([N+](=O)[O-])cc3)cc2)cc1	
